From article PMC12667952 (bioRxiv, 2025)
Positions count from the first letter of the chain named. Entries after “also recorded” stand apart in the source; their conditions may differ.

Tests used:
hGlyT2^WT [1] = biological target: T1, hGlyT2^WT (Homo sapiens, UniProt Q9Y345); experiment: Sodium dependence of inhibition of glycine transport currents; type: cell-based; details: 300 μM glycine
T1 sequence (Q9Y345 1-797): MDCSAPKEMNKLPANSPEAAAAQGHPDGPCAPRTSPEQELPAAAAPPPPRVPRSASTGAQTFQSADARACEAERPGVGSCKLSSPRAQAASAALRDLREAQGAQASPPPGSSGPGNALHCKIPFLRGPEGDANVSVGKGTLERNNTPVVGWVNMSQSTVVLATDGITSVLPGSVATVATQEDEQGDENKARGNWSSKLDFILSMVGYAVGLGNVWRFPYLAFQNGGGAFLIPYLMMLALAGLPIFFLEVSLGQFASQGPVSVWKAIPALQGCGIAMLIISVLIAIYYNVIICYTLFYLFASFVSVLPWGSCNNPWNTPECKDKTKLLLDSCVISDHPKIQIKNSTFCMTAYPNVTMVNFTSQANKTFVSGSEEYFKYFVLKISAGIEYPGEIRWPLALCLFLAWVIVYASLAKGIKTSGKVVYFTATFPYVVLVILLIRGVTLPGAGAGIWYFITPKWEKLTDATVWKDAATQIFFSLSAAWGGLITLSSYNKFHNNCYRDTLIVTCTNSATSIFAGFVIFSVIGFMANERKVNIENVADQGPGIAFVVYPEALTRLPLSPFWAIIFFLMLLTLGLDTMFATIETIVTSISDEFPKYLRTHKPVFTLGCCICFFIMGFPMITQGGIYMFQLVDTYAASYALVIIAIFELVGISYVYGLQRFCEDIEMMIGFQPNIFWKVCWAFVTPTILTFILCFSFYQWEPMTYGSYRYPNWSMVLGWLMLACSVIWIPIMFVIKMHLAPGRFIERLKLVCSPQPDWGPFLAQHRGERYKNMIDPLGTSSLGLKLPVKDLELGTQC

hGlyT2^WT [2] = biological target: T1, hGlyT2^WT; type: cell-based; details: glycine concentration-dependent currents with co-applied inhibitor
hGlyT2^WT [3] = biological target: T1, hGlyT2^WT; experiment: Reversibility; type: cell-based; details: washout, hGlyT2^WT
Summary of the method: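 Xenopus oocytes injected with 20 ng hGlyT2 WT cRNA and held 3–6 days at 18 °C. Glycine currents recorded by two-electrode voltage clamp at −60 mV. Test compound applied at a single concentration (10 μM maximum), then washed out. Recovery of 30 µM glycine-evoked currents followed to 30 min, normalised to pre-inhibitor current. n ≥ 5 from at least two frogs.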

hGlyT2^W215F = biological target: T2, hGlyT2^W215F (Homo sapiens, UniProt Q9Y345, W215F); experiment: Reversibility; type: cell-based
T2 sequence (Q9Y345 1-797 W215F): T1 sequence (Q9Y345 1-797) with W215F

CCI mice = experiment: Cold allodynia; type: in vivo, mouse; details: for Peak reduction of response rate to acetone stimulus: by 2-hour time point
Summary of the method: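 CCI mice tested 14 days after surgery. […] Acetone-evoked cold allodynia scored before surgery, at t = 0 before dosing, and at 0.5, 1, 1.5, 2, 4 and 6 h. Expressed as % of maximal possible responses. Two-way ANOVA with Dunnett's test versus vehicle.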

mice = experiment: Side effect scoring; type: in vivo, mouse
Summary of the method: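 Adverse events, including sedation, recorded at each time point as mice were placed in the testing apparatus after i.p. dosing. Each scored 0–3 (none, mild, moderate, severe), and scores averaged per treatment group.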

naïve, uninjured mice = experiment: Respiratory function by whole-body plethysmography; type: in vivo, mouse
Summary of the method: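 Whole-body plethysmography on naïve, uninjured mice in two parallel chambers linked to a pressure transducer. Mice briefly removed for injection, then returned. Breathing recorded for 5 min at 30, 60, 90, 120 and 180 min post-injection. Frequency, tidal volume and minute volume averaged and normalised to % baseline. […] Two-way ANOVA with Dunnett's test.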

[4] = biological target: serotonin 2A (5-HT2A) receptor (Homo sapiens, UniProt P28223); experiment: 5-HT2A receptor antagonist IC50 determination; type: cell-based
serotonin 2A (5-HT2A) receptor, sequence (P28223 whole entry, species assumed): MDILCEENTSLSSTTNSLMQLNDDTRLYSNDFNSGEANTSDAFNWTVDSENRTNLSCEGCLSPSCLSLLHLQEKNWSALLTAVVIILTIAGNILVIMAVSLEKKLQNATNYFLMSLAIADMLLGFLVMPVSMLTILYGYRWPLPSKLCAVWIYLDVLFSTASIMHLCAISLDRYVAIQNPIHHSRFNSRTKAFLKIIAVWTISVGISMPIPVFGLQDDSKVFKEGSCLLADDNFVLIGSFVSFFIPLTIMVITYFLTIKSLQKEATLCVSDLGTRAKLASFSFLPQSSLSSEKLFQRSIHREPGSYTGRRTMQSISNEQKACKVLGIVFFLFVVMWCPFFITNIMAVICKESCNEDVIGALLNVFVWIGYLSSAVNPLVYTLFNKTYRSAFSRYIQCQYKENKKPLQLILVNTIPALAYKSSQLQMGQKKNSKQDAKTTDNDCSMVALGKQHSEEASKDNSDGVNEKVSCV

## CN(C)C1(CNC(=O)c2ccc3c(c2)CCN3C(=O)c2ccccc2)CCOCC1 [RPI-GLYT2–82, 1-benzoyl-N-((4-(dimethylamino)tetrahydro-2H-pyran-4-yl)methyl)indoline-5-carboxamide]
hGlyT2^WT [1]; IC50 at 20 mM Na+, 20 mM Na+, choline chloride substitute
  IC50: 159 nM
hGlyT2^WT [1]; IC50 at 100 mM Na+, 100 mM Na+
  IC50: 279 nM
hGlyT2^WT [2]
  Mechanism of inhibition: non-competitive inhibitor
hGlyT2^WT [3]
  Reversibility of inhibition (recovery of glycine-induced currents): recovered to pre-inhibition levels within five minutes
hGlyT2^W215F
  Washout of inhibitor from hGlyT2^W215F: almost immediate
CCI mice; 50 mg/kg i.p.
  Peak reduction of response rate to acetone stimulus: 59%
CCI mice; 100 mg/kg i.p.
  Peak reduction of response rate to acetone stimulus: 62%
CCI mice; 50 and 100 mg/kg
  Efficacy at alleviating cold allodynia compared to gabapentin: comparable efficacy to the control compound gabapentin; also recorded: equivalent efficacy
  Time of peak anti-allodynia effects, cold allodynia: ≤ 2 h
mice; 250 mg/kg (maximal dose)
  Sedation: transient sedation
mice; 250 mg/kg i.p.
  Time to full recovery from sedation: ≤ 90 min
naïve, uninjured mice; 50 mg/kg
  Respiration frequency, minute volume (MVb), tidal volume (TVb): did not change
naïve, uninjured mice; 250 mg/kg, frequency and MVb first hour, TVb first 30 minutes
  Respiratory frequency, MVb and TVb: transient changes
[4]
  IC50: 1900 nM
